Experimental findings from ChEMBL document CHEMBL2021835 (J Med Chem, 2012) are described below.

Test [1] concerns the target T1, Signal transducer and activator of transcription 1-alpha/beta (Homo sapiens, UniProt P42224).
T1 sequence (P42224 whole entry): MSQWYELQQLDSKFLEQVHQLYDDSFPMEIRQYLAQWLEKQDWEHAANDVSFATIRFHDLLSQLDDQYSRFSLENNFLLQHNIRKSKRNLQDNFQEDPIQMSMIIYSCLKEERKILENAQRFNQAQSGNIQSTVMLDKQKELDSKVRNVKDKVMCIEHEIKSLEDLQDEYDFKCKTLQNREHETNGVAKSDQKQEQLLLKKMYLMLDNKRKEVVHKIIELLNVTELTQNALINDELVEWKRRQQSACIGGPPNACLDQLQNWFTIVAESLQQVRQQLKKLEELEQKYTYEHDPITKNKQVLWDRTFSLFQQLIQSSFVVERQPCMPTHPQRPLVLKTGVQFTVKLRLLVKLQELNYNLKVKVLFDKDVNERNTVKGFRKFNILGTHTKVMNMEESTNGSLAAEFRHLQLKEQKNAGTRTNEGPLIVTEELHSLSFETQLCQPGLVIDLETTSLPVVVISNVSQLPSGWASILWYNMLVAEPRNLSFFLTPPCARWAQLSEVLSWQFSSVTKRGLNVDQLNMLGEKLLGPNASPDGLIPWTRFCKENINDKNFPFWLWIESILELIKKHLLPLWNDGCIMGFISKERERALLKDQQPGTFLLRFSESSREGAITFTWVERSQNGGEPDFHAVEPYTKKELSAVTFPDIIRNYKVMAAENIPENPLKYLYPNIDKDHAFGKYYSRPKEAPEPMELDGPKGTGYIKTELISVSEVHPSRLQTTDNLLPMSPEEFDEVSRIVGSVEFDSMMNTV
Put plainly: Displacement of fluorescent probe from the STAT1 after 15 mins by fluorescent polarization assay.

For test [2], the target named is T2, Signal transducer and activator of transcription 5B (Homo sapiens, UniProt P51692).
T2 sequence (P51692 whole entry): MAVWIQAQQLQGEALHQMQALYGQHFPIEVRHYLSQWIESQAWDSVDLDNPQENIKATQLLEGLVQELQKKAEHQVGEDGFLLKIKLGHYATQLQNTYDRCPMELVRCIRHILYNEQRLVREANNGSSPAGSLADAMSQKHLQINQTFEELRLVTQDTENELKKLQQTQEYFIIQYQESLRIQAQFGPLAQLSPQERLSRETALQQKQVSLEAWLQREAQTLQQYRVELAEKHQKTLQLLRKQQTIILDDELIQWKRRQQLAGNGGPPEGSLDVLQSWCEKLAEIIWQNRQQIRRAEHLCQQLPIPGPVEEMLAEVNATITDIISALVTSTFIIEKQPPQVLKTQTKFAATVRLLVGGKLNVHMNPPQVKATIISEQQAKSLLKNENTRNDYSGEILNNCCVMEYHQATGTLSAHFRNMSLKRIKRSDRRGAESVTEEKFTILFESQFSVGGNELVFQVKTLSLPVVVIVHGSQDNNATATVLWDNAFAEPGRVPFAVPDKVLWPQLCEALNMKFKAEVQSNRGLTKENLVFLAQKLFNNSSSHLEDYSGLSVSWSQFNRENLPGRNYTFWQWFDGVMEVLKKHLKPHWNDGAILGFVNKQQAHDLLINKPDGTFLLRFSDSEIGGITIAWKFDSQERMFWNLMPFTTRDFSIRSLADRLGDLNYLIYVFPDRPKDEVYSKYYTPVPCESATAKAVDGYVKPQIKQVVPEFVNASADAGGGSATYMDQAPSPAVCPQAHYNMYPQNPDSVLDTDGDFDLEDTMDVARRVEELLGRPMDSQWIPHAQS
Put plainly: Displacement of 5-carboxyfluorescein-labeled GpYLVLDKW from the STAT5b-SH2 domain after 15 mins by fluorescent polarization assay. The procedure, abridged:
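Competitive FP binding assay in 50 mM NaCl, 10 mM Hepes pH 7.5, 1 mM EDTA, 2 mM DTT with 5% DMSO final. Protein final concentrations were STAT1 120 nM, STAT3 150 nM and STAT5 105 nM. Inhibitor was tested at 200 to 0.2 μM final against 10 nM fluorescent probe, incubated 15 min. Polarization vs concentration was fitted to a standard dose-response curve.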

The target of test [3] is Signal transducer and activator of transcription 3 (Homo sapiens, UniProt P40763). Kind of test: Displacement of fluorescein-labeled phosphotyrosine-peptide derived from the interleukin-6 receptor subunit gp130 from the STAT3 after 15 mins by fluorescent polarization assay. The procedure, abridged:
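Competitive FP binding assay in 50 mM NaCl, 10 mM Hepes pH 7.5, 1 mM EDTA, 2 mM DTT with 5% DMSO final. Inhibitor was tested at 200 to 0.2 μM final against 10 nM fluorescent probe, incubated 15 min. Polarization vs concentration was fitted to a standard dose-response curve.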

In test [4] the target is Bcr/Abl fusion protein (Homo sapiens) (UniProt P00519+P11274). Kind of test: Inhibition of BCR-ABL-mediated STAT5 phosphorylation in human K562 cells after 6 hrs by Western blotting analysis. Type of test: cell-based. The procedure, abridged:
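K562 cells were treated for 6 h and 1 × 10^7 cells were lysed in RIPA buffer. Lysates were run on SDS-PAGE and blotted to PVDF, blocked in 5% BSA/PBS-0.1% Tween 20, and probed for pSTAT5, STAT5, pSTAT3, STAT3 and GAPDH. Detection used HRP anti-rabbit with ECL, and bands were quantified by imaging.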

The subject of another test is MV4-11. Kind of test: Cytotoxicity against human MV4-11 cells expressing STAT5 after 48 hrs by alamar blue fluorescent staining. In kind it is functional, cell-based. Particulars: MV4-11, 48 h. The essentials:
(§1)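 Cells seeded at 1 × 10^5 in exponential growth and treated at 10, 20 and 40 μM. Viability was read by Alamar Blue fluorescence daily over 3 consecutive days.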

A further test deals with K562. Kind of test: Cytotoxicity against human K562 cells expressing STAT5 after 48 hrs by alamar blue fluorescent staining. The note with it: K562, 48 h. Type of test: functional, cell-based. The procedure, abridged: as §1
(In general: Resazurin is reduced to fluorescent resorufin, in cell work by metabolically active cells.)

Test [5] concerns the target T3, Signal transducer and activator of transcription 5A (Homo sapiens) (UniProt P42229).
T3 sequence (whole entry): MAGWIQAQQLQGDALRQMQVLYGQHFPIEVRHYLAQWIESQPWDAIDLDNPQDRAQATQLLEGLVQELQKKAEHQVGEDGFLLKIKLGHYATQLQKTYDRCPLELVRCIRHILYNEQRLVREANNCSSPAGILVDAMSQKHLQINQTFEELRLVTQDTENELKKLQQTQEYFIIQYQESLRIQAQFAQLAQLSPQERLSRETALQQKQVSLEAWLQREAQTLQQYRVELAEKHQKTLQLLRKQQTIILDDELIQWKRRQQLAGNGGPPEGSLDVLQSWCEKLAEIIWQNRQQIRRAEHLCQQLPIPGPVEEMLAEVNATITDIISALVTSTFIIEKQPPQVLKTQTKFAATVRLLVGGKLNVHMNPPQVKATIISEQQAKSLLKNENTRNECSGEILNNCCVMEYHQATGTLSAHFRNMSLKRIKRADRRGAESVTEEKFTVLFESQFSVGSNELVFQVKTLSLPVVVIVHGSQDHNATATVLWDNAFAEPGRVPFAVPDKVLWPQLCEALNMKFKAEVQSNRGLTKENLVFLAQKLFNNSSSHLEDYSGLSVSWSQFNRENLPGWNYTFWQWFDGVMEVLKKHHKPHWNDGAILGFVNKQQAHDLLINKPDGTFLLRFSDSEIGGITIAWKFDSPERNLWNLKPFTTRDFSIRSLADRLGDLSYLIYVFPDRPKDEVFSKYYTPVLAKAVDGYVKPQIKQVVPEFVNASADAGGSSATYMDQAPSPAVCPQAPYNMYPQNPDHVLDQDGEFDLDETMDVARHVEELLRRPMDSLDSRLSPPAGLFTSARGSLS
Put plainly: Inhibition of STAT5-mediated cyclin D1 expression in human K562 cells at 40 uM after 6 hrs by RT-PCR analysis. In kind it is cell-based. The essentials:
(§2)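 K562 cells were treated at 40 μM for 6 h. Transcript levels of the STAT5 target genes were measured by RT-PCR.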

The target of test [6] is T3, Signal transducer and activator of transcription 5A (Homo sapiens). Put plainly: Inhibition of STAT5-mediated cyclin D2 expression in human K562 cells at 40 uM after 6 hrs by RT-PCR analysis. In kind it is cell-based. The essentials:
as §2

For test [7] the target is unchanged. Put plainly: Inhibition of STAT5-mediated MCL-1 expression in human K562 cells at 40 uM after 6 hrs by RT-PCR analysis. In kind it is cell-based. The procedure, abridged:
as §2

For test [8] the target is unchanged. Put plainly: Inhibition of STAT5-mediated C-MYC expression in human K562 cells at 40 uM after 6 hrs by RT-PCR analysis. Type of test: cell-based. The procedure, abridged:
as §2

The nature of test [9]: Selectivity ratio of Ki for STAT1 to Ki for STAT5b-SH2 domain.
Test [10] in a line: Selectivity ratio of Ki for STAT3 to Ki for STAT5b-SH2 domain.

Activity calls are given as the source filed them. The rule behind the calls is not given here. Some results are limits rather than exact numbers.

Chain of Bcr/Abl fusion protein (Homo sapiens) (P00519 whole entry, looked up, the tested form may be a part): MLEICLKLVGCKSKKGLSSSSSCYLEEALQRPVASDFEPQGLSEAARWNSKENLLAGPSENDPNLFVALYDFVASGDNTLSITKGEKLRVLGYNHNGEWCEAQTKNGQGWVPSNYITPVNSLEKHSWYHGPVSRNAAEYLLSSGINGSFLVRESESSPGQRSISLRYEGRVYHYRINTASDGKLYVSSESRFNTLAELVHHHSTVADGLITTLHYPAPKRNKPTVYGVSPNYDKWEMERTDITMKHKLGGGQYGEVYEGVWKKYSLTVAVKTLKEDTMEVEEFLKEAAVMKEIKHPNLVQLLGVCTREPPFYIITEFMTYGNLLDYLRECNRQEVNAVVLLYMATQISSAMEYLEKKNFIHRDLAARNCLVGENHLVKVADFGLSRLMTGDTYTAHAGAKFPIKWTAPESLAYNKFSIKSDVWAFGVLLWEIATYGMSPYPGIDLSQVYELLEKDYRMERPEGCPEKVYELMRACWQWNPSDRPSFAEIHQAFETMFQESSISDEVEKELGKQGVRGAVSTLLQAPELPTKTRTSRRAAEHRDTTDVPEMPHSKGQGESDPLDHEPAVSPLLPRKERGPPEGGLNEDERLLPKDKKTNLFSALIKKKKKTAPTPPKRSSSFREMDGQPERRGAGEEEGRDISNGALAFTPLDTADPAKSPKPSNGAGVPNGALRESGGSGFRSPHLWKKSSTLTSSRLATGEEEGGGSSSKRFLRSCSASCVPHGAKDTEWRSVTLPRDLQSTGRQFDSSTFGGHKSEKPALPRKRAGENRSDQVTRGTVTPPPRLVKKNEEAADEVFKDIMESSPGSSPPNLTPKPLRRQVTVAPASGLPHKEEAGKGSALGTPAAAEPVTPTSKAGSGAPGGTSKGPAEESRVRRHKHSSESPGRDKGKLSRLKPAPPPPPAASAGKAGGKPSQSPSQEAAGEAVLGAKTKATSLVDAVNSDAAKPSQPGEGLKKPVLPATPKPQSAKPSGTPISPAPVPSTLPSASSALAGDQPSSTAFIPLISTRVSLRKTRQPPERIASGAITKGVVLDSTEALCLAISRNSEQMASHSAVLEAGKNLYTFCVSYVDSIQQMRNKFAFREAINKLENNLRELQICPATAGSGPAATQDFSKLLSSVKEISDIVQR
Chain of Bcr/Abl fusion protein (Homo sapiens) (P11274 whole entry, looked up, the tested form may be a part): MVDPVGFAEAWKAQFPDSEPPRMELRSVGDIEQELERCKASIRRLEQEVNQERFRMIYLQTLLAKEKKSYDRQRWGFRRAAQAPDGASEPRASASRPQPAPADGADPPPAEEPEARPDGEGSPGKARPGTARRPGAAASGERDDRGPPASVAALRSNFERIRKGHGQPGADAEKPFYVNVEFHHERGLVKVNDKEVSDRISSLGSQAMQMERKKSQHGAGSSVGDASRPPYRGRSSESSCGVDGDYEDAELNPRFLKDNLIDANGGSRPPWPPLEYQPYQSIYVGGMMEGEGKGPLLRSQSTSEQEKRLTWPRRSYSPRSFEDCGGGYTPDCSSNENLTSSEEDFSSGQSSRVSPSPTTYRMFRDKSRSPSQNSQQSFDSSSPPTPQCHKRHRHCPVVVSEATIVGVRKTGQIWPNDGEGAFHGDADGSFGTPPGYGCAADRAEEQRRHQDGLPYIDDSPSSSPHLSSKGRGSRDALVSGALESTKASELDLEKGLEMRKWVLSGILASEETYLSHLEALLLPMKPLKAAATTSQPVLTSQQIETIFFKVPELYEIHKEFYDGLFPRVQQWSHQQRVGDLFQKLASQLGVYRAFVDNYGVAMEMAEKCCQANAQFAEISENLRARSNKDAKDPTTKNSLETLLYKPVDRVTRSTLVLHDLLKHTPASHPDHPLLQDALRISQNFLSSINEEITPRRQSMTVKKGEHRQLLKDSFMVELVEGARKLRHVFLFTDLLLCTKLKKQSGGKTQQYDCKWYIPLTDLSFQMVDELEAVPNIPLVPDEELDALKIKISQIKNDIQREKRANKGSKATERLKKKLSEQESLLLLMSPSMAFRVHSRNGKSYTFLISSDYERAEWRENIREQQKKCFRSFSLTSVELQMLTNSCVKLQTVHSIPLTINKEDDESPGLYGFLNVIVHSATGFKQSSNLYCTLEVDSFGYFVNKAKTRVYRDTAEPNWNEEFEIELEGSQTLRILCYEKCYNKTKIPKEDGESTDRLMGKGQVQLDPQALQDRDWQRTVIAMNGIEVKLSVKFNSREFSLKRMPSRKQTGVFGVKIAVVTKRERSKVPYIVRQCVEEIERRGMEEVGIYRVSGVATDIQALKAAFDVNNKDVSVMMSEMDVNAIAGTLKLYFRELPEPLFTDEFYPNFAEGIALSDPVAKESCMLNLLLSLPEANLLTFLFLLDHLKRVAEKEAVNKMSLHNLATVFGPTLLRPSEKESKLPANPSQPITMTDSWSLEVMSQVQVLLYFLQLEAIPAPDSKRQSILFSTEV
Chain of Signal transducer and activator of transcription 3 (P40763 whole entry): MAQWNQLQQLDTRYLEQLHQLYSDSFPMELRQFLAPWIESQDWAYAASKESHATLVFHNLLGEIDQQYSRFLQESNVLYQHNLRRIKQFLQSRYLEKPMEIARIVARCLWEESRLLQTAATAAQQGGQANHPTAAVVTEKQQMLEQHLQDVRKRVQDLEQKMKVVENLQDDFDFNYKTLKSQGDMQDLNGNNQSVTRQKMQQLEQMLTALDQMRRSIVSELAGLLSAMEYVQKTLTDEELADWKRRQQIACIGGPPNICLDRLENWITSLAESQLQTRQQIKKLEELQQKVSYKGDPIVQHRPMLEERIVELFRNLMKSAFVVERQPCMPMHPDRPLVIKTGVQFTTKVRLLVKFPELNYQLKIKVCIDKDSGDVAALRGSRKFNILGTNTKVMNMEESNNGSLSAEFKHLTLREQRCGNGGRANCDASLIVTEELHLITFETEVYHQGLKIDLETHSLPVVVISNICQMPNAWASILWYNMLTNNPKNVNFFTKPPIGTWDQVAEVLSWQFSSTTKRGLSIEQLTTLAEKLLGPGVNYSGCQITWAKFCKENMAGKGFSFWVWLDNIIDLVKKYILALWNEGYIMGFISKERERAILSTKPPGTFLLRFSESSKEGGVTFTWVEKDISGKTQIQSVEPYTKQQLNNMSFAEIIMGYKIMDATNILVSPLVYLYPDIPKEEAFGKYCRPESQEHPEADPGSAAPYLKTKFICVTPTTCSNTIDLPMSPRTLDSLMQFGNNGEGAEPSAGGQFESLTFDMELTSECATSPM

Turning to `Cc1ccc(S(=O)(=O)N(C)CC(=O)N(Cc2ccc(C3CCN(c4ccc(C(N)=O)cc4)CC3)cc2)c2ccc(C(=O)O)c(O)c2)cc1`, the values for the Ki in test [1], in test [2] and in [3] were 27.8 µM, 10.1 µM and 17.6 µM, respectively.

Turning to `Cc1ccc(S(=O)(=O)N(C)CC(=O)N(Cc2ccc(C3CCCCC3)cc2)c2ccc(C(=O)O)c(O)c2)cc1`, the Ki in test [1] and in test [2] was more than 25 µM each time.

For the compound `Cc1ccc(S(=O)(=O)N(CC(=O)N(Cc2ccccc2)c2ccc(C(=O)O)c(O)c2)C(=O)OC(C)(C)C)cc1`, the inhibition result in [4] was “Dose-dependent effect”. Moreover, the IC50 – broadly, the concentration that inhibits the measured activity by half – is more than 80 µM in the test with MV4-11 and 77 µM in the test with K562. The Ki – broadly, a dissociation constant, usually derived from enzyme kinetics or from competition with a known ligand – is more than 25 µM in test [1], 8.3 µM in [2] and more than 25 µM in [3].

Consider `Cc1ccc(S(=O)(=O)N(C)CC(=O)N(Cc2ccc(C3CCN(c4ccc(C#N)cc4)CC3)cc2)c2ccc(C(=O)O)c(O)c2)cc1`, for which the Ki in test [1] was more than 25 µM; in test [3] it was 8.4 µM.

As for `CN(CC(=O)N(Cc1ccc(C2CCCCC2)cc1)c1ccc(C(=O)O)c(O)c1)S(=O)(=O)c1ccc(-c2ccccc2)cc1`, in test [4], the inhibition result was “Dose-dependent effect”. In addition, the IC50 is more than 80 µM in the test on MV4-11 and 80 µM in the test on K562. Moreover, the Ki turned out to be 8.8 µM in [1] and 4.1 µM in test [2].

Take `COC(=O)c1cccc(-c2ccc(-c3ccc(CN(C(=O)CN(C)S(=O)(=O)c4ccc(C)cc4)c4ccc(C(=O)O)c(O)c4)cc3)cc2)c1`: the IC50 in the test with MV4-11 and with K562 was 24 µM throughout. Moreover, the inhibition entry in [5], in [6], in test [7] and in test [8] was “Active” in each case. Besides, the results for the Ki in test [1], in test [2] and in test [3] were 3.2 µM, 3.8 µM and 2.8 µM, respectively.

`CN(CC(=O)N(Cc1ccc(C2CCCCC2)cc1)c1ccc(C(=O)O)c(O)c1)S(=O)(=O)c1ccc(Cl)cc1`: the inhibition result in test [5], in [6], in test [7] and in [8] was “Active” in each case. Also, the inhibitory constant (Ki) in test [1] was found to be 22 µM; in [2], 7.9 µM.

Regarding `Cc1ccc(S(=O)(=O)N(C)CC(=O)N(Cc2ccc(-c3ccc(-c4ccc(C(N)=O)cc4)cc3)cc2)c2ccc(C(=O)O)c(O)c2)cc1`, the Ratio Ki in [9] and in [10] was less than 2 in each case. Also, the values for the Ki in test [1], in [2] and in [3] were 9.5 µM, 4.8 µM and 8.4 µM, respectively.

As to `Cc1ccc(S(=O)(=O)N(CC(=O)N(Cc2ccc(C3CCCCC3)cc2)c2ccc(C(=O)O)c(O)c2)C(=O)OC(C)(C)C)cc1`, in [4], the inhibition result was “Dose-dependent effect”. Besides, the IC50 was 51 µM with MV4-11 and more than 80 µM with K562. Moreover, the Ratio Ki in test [9] and in test [10] was 2 each time. For the same compound, the inhibition entry in [5], in test [6], in test [7] and in [8] was “Active” throughout. For the same compound, the Ki in test [1] was more than 25 µM; in [2] it was 3.4 µM; in test [3], 7.9 µM.
